Values after ≈ are worked out from the molar mass of the structure shown.
What was measured:
CCRF-CEM = assay: Antitumor activity against human CCRF-CEM assessed as growth inhibition; format: functional; conditions: read-out: ID50 (the source's name)
Dihydrofolate reductase = Dihydrofolate reductase (Lactobacillus casei, UniProt P00381); assay: Inhibition of Lactobacillus casei ATCC 7469 dihydrofolate reductase; design: species or system Lacticaseibacillus casei
Lacticaseibacillus casei = assay: Antimicrobial activity against folate-dependent Lactobacillus casei ATCC 7469 assessed as growth inhibition; format: functional, organism-based
L1210 [1] = assay: Antitumor activity against mouse L1210 cells allografted in BDF/1 hybrid mouse assessed as increase in life span at 400 mg/kg, ip first dose treated 24 hrs after tumor implantation and on day 4 and 7; format: functional; conditions: route intraperitoneal
Summary of the method: (§1)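 Male BDF/1 hybrid mice were inoculated ip with 10⁵ L-1210 leukemia cells and then given three doses (mg/kg × 3). The read-out was percent increase in life span (% ILS) compared with untreated control animals, reported at the optimal dose.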

Thymidylate synthase = biological target: T1, Thymidylate synthase (Lactobacillus casei, UniProt P00469); assay: Inhibition of Lactobacillus casei ATCC 7469 thymidylate synthase; design: species or system Lacticaseibacillus casei
T1 sequence (P00469 whole entry): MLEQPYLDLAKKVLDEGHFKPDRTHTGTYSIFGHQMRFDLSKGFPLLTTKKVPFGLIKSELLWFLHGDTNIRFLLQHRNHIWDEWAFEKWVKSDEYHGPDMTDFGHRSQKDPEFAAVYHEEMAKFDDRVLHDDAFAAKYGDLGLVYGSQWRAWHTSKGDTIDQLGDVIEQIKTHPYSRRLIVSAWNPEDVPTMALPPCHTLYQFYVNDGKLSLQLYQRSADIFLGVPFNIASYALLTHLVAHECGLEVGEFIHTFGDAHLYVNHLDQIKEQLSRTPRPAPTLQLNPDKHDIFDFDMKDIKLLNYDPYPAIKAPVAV

L1210 [2] = assay: Antitumor activity against mouse L1210 cells allografted in BDF/1 hybrid mouse assessed as increase in life span at 200 mg/kg, ip first dose treated 24 hrs after tumor implantation and on day 4 and 7; format: functional; conditions: route intraperitoneal; summary of the method: as §1
L1210 [3] = assay: Antitumor activity against mouse L1210 cells allografted in BDF/1 hybrid mouse assessed as increase in life span at 50 to 200 mg/kg, ip first dose treated 24 hrs after tumor implantation and on day 4 and 7; format: functional; conditions: dose mg/kg 50-200; route intraperitoneal; summary of the method: as §1
L1210 [4] = assay: Antitumor activity against mouse L1210 cells allografted in BDF/1 hybrid mouse assessed as increase in life span at 30 mg/kg, ip first dose treated 24 hrs after tumor implantation and on day 4 and 7; format: functional; conditions: route intraperitoneal; summary of the method: as §1

Dihydrofolate reductase, sequence (P00381 whole entry): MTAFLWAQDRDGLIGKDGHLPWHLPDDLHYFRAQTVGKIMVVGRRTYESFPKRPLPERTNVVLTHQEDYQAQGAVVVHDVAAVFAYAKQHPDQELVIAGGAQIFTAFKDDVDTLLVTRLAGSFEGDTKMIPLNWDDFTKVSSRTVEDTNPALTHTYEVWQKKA

Row | SMILES | IC50 (CCRF-CEM) [µg/mL] | IC50 (Dihydrofolate reductase) [nM] | IC50 (Lacticaseibacillus casei) [µg/mL] | ILS at 400 mg/kg (L1210 [1]) [%] | IC50 (Thymidylate synthase) [nM] | ILS at 200 mg/kg (L1210 [2]) [%] | ILS (L1210 [3]) [%] | ILS at 30 mg/kg (L1210 [4]) [%]
1 | COC(=O)C[C@H](NC(=O)Nc1ccc(N(C)Cc2cnc3nc(N)nc(N)c3n2)cc1)C(=O)OC | 3.9 (≈ 8.07 µM) | 600 | 0.006 (≈ 0.0124 µM) |  |  |  |  | 
2 | COC(=O)CC[C@H](NC(=O)Nc1ccc(N(C)Cc2cnc3nc(N)nc(N)c3n2)cc1)C(=O)OC | 3.5 (≈ 7.03 µM) | 300 | 0.006 (≈ 0.0121 µM) |  |  |  |  | 
3 | CN(Cc1cnc2nc(N)nc(N)c2n1)c1ccc(NC(=O)NC(CC(=O)O)C(=O)O)cc1 (racemic) | 3.2 (≈ 7.03 µM) | 50 | 0.15 (≈ 0.329 µM) | 22 | 190000 |  |  | 
4 | CN(Cc1cnc2nc(N)nc(N)c2n1)c1ccc(NC(=O)NC(CCC(=O)O)C(=O)O)cc1 (racemic) | 0.4 (≈ 0.852 µM) | 80 | 0.008 (≈ 0.017 µM) |  | 250000 | 55 |  | 
5 | COC(=O)CCC1NC(=O)N(c2ccc(N(C)Cc3cnc4nc(N)nc(N)c4n3)cc2)C1=O (racemic) | 6.7 (≈ 14.4 µM) | 4000 | 0.104 (≈ 0.223 µM) |  |  |  | 0 | 
6 | CN(Cc1cnc2nc(N)nc(N)c2n1)c1ccc(C(=O)N[C@@H](CCC(=O)O)C(=O)O)cc1 [METHOTREXATE] | 0.02 (≈ 0.044 µM) |  |  |  |  |  |  | 88

Reference: ChEMBL document CHEMBL3243987 (J Med Chem, 1979)
